This is an account of results in ChEMBL document CHEMBL3739344, “A novel class of negative allosteric modulators of NMDA receptor function” (Bioorg Med Chem Lett, 2015).

Values after ≈ are worked out from the molar mass of the structure shown. Active and inactive are the calls of the source. No cut-off for these calls is given here.

Data set [1] concerns the target T1, Ionotropic glutamate receptor NMDA 1/2D (Rattus norvegicus) (UniProt P35439+Q62645). The data set can be described thus: Negative allosteric modulation of rat GluN1a/GluN2D receptor expressed in Xenopus laevis oocytes assessed as suppression of 100 uM glutamate and 30 uM glycine induced-current at saturating compound level by voltage clamp recording method. It is filed as cell-based. The method, boiled down:
(§1)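 Rat GluN1-1a cRNA co-injected with GluN2A, 2B, 2C or 2D cRNA into Xenopus oocytes; expression 1–3 days at 16–19 °C. Two-electrode voltage clamp. Currents evoked by 100 µM glutamate plus 30 µM glycine, alone and then with rising inhibitor concentrations. […] 4–17 oocytes from ≥2 frogs.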

In data set [2] the target is T2, Glutamate NMDA receptor; Grin1/Grin2a (Rattus norvegicus) (UniProt P35439+Q00959). As to the kind of experiment: Negative allosteric modulation of rat GluN1a/GluN2A receptor expressed in Xenopus laevis oocytes assessed as suppression of 100 uM glutamate and 30 uM glycine induced-current at saturating compound level by voltage clamp recording method. The class given is cell-based. The method, boiled down:
as §1

For data set [3], the target named is T3, Glutamate NMDA receptor; Grin1/Grin2c (Rattus norvegicus) (UniProt P35439+Q00961). As to the kind of experiment: Negative allosteric modulation of rat GluN1a/GluN2C receptor expressed in Xenopus laevis oocytes assessed as suppression of 100 uM glutamate and 30 uM glycine induced-current at saturating compound level by voltage clamp recording method. The class given is cell-based. In a few lines:
as §1

Data set [4] has as its target Glutamate NMDA receptor; Grin1/Grin2a (Rattus norvegicus, UniProt P35439+Q00959). As to the kind of experiment: Negative allosteric modulation of rat GluN1a/GluN2A receptor expressed in Xenopus laevis oocytes assessed as suppression of 100 uM glutamate and 30 uM glycine glycine induced-current by voltage clamp recording method. The class given is cell-based. In a few lines: as §1

Data set [5] has as its target T4, Glutamate NMDA receptor; Grin1/Grin2b (Rattus norvegicus) (UniProt P35439+Q00960). As to the kind of experiment: Negative allosteric modulation of rat GluN1a/GluN2B receptor expressed in Xenopus laevis oocytes assessed as suppression of 100 uM glutamate and 30 uM glycine induced-current at saturating compound level by voltage clamp recording method. It is filed as cell-based. In a few lines:
as §1

The next data set is filed under the species Rattus norvegicus. As to the kind of experiment: Selectivity ratio of IC50 for rat GluN1a/GluN2A receptor expressed in Xenopus laevis oocytes to IC50 for rat GluN1a/GluN2D receptor expressed in Xenopus laevis oocytes. The class given is cell-based.
Data set [6] addresses Ionotropic glutamate receptor NMDA 1/2D (Rattus norvegicus, UniProt P35439+Q62645). The data set can be described thus: Negative allosteric modulation of rat GluN1a/GluN2D receptor expressed in Xenopus laevis oocytes assessed as suppression of 100 uM glutamate and 30 uM glycine induced-current by voltage clamp recording method. It is filed as cell-based. The method, boiled down: as §1

For data set [7], the target named is Glutamate NMDA receptor; Grin1/Grin2c (Rattus norvegicus, UniProt P35439+Q00961). As to the kind of experiment: Negative allosteric modulation of rat GluN1a/GluN2C receptor expressed in Xenopus laevis oocytes assessed as suppression of 100 uM glutamate and 30 uM glycine induced-current by voltage clamp recording method. It is filed as cell-based. In a few lines:
as §1

The target of data set [8] is Glutamate NMDA receptor; Grin1/Grin2b (Rattus norvegicus, UniProt P35439+Q00960). The data set can be described thus: Negative allosteric modulation of rat GluN1a/GluN2B receptor expressed in Xenopus laevis oocytes assessed as suppression of 100 uM glutamate and 30 uM glycine induced-current by voltage clamp recording method. It is filed as cell-based. In a few lines: as §1

In data set [9] the test system is Primary neuron. The data set can be described thus: Neuroprotective activity in rat primary hippocampal neurons assessed as 100 uM NMDA and 30 uM glycine induced LDH release in media at 10 uM after 20 to 24 hrs by spectrophotometric analysis. The class given is functional, cell-based. In a few lines: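 Rat hippocampal neurons were cultured 7–10 days in vitro at 37 °C. They were challenged for 1 h in Mg2+-free medium with 100 µM NMDA plus 30 µM glycine, then returned to normal medium. LDH in the supernatant was read spectrophotometrically 20–24 h later and expressed relative to vehicle-treated cells. Triplicates from 6 independent experiments.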
Background: Release of lactate dehydrogenase indicates damage to the cell membrane.

Data set [10] addresses T2, Glutamate NMDA receptor; Grin1/Grin2a (Rattus norvegicus). As to the kind of experiment: Noncompetitive negative allosteric modulation of rat GluN1a/GluN2A receptor expressed in Xenopus laevis oocytes assessed as suppression of 100 uM glutamate and 300 uM glycine induced-current at 5 uM by voltage clamp recording method relative to control. It is filed as cell-based. In a few lines:
(§2)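 Oocytes expressing GluN1 with GluN2A, 2B, 2C or 2D, two-electrode voltage clamp. Inhibition by 5 µM compound of currents evoked by 100 µM glutamate plus 30 µM glycine, compared with inhibition when glutamate was raised to 1000 µM or glycine to 300 µM. Mean ±SEM from 4–6 oocytes.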

Data set [11] concerns the target T4, Glutamate NMDA receptor; Grin1/Grin2b (Rattus norvegicus). The data set can be described thus: Noncompetitive negative allosteric modulation of rat GluN1a/GluN2B receptor expressed in Xenopus laevis oocytes assessed as suppression of 1000 uM glutamate and 30 uM glycine induced-current at 5 uM by voltage clamp recording method relative to control. It is filed as cell-based. The method, boiled down:
as §2

Data set [12] has as its system Primary neuron. As to the kind of experiment: Neuroprotective activity in rat primary hippocampal neurons assessed as 100 uM NMDA and 30 uM glycine induced LDH release in media at 30 uM after 20 to 24 hrs by spectrophotometric analysis. It is filed as functional, cell-based. In a few lines: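 Primary rat hippocampal neurons kept 7–10 days in vitro at 37 °C. Challenged for 1 h with Mg2+-free medium containing 100 µM NMDA plus 30 µM glycine, with or without […], then returned to normal medium. LDH activity in the supernatant read spectrophotometrically 20–24 h later and expressed relative to vehicle-treated cells. Triplicates from 6 independent experiments.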

Data set [13] concerns the target T3, Glutamate NMDA receptor; Grin1/Grin2c (Rattus norvegicus). The data set can be described thus: Noncompetitive negative allosteric modulation of rat GluN1a/GluN2C receptor expressed in Xenopus laevis oocytes assessed as suppression of 1000 uM glutamate and 30 uM glycine induced-current at 5 uM by voltage clamp recording method relative to control. It is filed as cell-based. The method, boiled down: as §2

Data set [14] addresses T2, Glutamate NMDA receptor; Grin1/Grin2a (Rattus norvegicus). As to the kind of experiment: Noncompetitive negative allosteric modulation of rat GluN1a/GluN2A receptor expressed in Xenopus laevis oocytes assessed as suppression of 1000 uM glutamate and 30 uM glycine induced-current at 5 uM by voltage clamp recording method relative to control. The class given is cell-based. The method, boiled down: as §2

A short description of data set [15]: Solubility of compound in TEVC electrophysiological solution at 3.25 to 100 uM by nephelometric method. It is filed as physicochemical. The method, boiled down: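 Nephelometry measuring forward light scattering of each compound at 3.25–100 µM in TEVC recording solution. Maximum solubility taken as the intersection point of a linear segmental regression. Mean of n = 2 in quadruplicate.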

In data set [16] the target is T3, Glutamate NMDA receptor; Grin1/Grin2c (Rattus norvegicus). The data set can be described thus: Voltage-independent negative allosteric modulation of rat GluN1a/GluN2C receptor expressed in Xenopus laevis oocytes assessed as mean reverse potential of 100 uM glutamate and 30 uM glycine induced-current at -60 to +60 mV at 3 uM by voltage clamp recording method in absence of Mg2+ (Rvb=-13+/-0.6 mV). The class given is cell-based. The method, boiled down:
(§3)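 GluN1/GluN2C receptors in Xenopus oocytes, two-electrode voltage clamp in Mg2+-free solution. Currents evoked by maximally effective glutamate plus glycine, without and with 3 µM inhibitor, recorded at membrane potentials from −60 to +60 mV. Reversal potential taken from the current–voltage relationship (3rd-order polynomial fit). n = 5 oocytes, mean ±SEM.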

A further data set deals with Glutamate NMDA receptor. The data set can be described thus: Negative allosteric modulation of NMDA receptor in rat cerebellar granule cells assessed as suppression of 100 uM glutamate and 30 uM glycine induced-current cotreated with 100 uM NMDA and 50 uM glycine by patch clamp recording method. The method, boiled down:
(§4)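 Primary cerebellar granule cell cultures from P6–8 rats, whole-cell patch clamp at a holding potential of −70 mV. NMDA receptor currents evoked by 100 µM NMDA plus 30 µM glycine (50 µM glycine in the example trace), with the inhibitor co-applied at various concentrations. Steady-state inhibition averaged over n = 5 cells and fitted with the Hill equation.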

Data set [17] addresses T1, Ionotropic glutamate receptor NMDA 1/2D (Rattus norvegicus). The data set can be described thus: Noncompetitive negative allosteric modulation of rat GluN1a/GluN2D receptor expressed in Xenopus laevis oocytes assessed as suppression of 100 uM glutamate and 300 uM glycine induced-current at 5 uM by voltage clamp recording method relative to control. It is filed as cell-based. In a few lines:
as §2

Data set [18] concerns the target T3, Glutamate NMDA receptor; Grin1/Grin2c (Rattus norvegicus). The data set can be described thus: Negative allosteric modulation of rat GluN1a/GluN2C receptor expressed in Xenopus laevis oocytes assessed as suppression of 100 uM glutamate and 30 uM glycine induced-current at -60 to +60 mV at 3 uM by voltage clamp recording method in absence of Mg2+. The class given is cell-based. In a few lines: as §3

The target of data set [19] is T4, Glutamate NMDA receptor; Grin1/Grin2b (Rattus norvegicus). The data set can be described thus: Noncompetitive negative allosteric modulation of rat GluN1a/GluN2B receptor expressed in Xenopus laevis oocytes assessed as suppression of 100 uM glutamate and 300 uM glycine induced-current at 5 uM by voltage clamp recording method relative to control. It is filed as cell-based. In a few lines:
as §2

Data set [20] addresses Glutamate NMDA receptor (Rattus norvegicus) (UniProt P35439+Q00959+Q00960+Q00961+Q62645+Q8VHN2+Q9R1M7). The data set can be described thus: Negative allosteric modulation of NMDA receptor in rat cerebellar granule cells assessed as suppression of 100 uM glutamate and 30 uM glycine induced-current at 30 uM cotreated with 100 uM NMDA and 50 uM glycine by patch clamp recording method. In a few lines:
as §4
For orientation: Patch clamp records ionic current or voltage across a cell membrane.

The target in data set [21] is T1, Ionotropic glutamate receptor NMDA 1/2D (Rattus norvegicus). The data set can be described thus: Noncompetitive negative allosteric modulation of rat GluN1a/GluN2D receptor expressed in Xenopus laevis oocytes assessed as suppression of 1000 uM glutamate and 30 uM glycine induced-current at 5 uM by voltage clamp recording method relative to control. The class given is cell-based. The method, boiled down:
as §2

Data set [22] has as its target T3, Glutamate NMDA receptor; Grin1/Grin2c (Rattus norvegicus). The data set can be described thus: Noncompetitive negative allosteric modulation of rat GluN1a/GluN2C receptor expressed in Xenopus laevis oocytes assessed as suppression of 100 uM glutamate and 300 uM glycine induced-current at 5 uM by voltage clamp recording method relative to control. The class given is cell-based. In a few lines:
as §2

The inhibition is the change of the read-out against control, counted positive when it falls. A word on the IC50: it is the concentration at which inhibition is half-maximal. Take `CCOC(=O)c1c(NC(=O)CC2SC(=N)NC2=O)sc2c1CCSC2` (racemic): the inhibition came to 84% in data set [1], 82% in data set [2], 88% in data set [3] and 78% in data set [5]. Moreover, the IC50 in data set [4] stood at 6200 nM; in data set [6], 800 nM; in [7], 800 nM; in [8], 12200 nM. In the data set listed under Rattus norvegicus, the Ratio IC50 worked out at 7.

On to `C[C@]12N[C@H](Cc3ccccc31)c1ccccc12`, for which the outcome in the data set with Primary neuron [9] was Active.

In general, solubility (kinetic) refers to solubility judged after dilution from a stock solution rather than from solid. Turning to `CCOC(=O)c1c(NC(=O)CC2SC(N)=NC2=O)sc2c1CCC(C)C2` (racemic), the inhibition in data set [1] came out at 76%; in data set [2], 88%; in data set [3], 80%; in [5] it was 70%. Moreover, the inhibition entry in data set [10], in [11], in data set [13], in data set [14], in data set [17] and in data set [18] was “Active” each time. Moreover, the inhibition entry in data set [19], in data set [20], in [21] and in data set [22] was “Active” in each case. Further, the result with Primary neuron [12] was Active. For the same compound, the solubility (kinetic) in data set [15] was 43 µM (≈ 17 µg/mL). In [16], the Activity is -11.9 mV. In addition, the half-inhibitory concentration (IC50) in data set [4] stood at 900 nM; at Glutamate NMDA receptor it was 3400 nM; in [6], 400 nM; in data set [7], 700 nM; in data set [8] it was 2200 nM.
